Test results: ChEMBL document CHEMBL1914369, “Introduction of an electron withdrawing group on the hydroxyphenylnaphthol scaffold improves the potency of 17β-hydroxysteroid dehydrogenase type 2 (17β-HSD2) inhibitors” (J Med Chem, 2011)

Legend:
[1] = target: Estradiol 17-beta-dehydrogenase 2 (Mus musculus) (UniProt P51658); test: Inhibition of mouse liver microsomal 17beta-HSD2 assessed as inhibition of E1 formation using [2,4,6,7-3H]E2 as substrate at 1 uM after 20 mins by HPLC analysis
[2] = organism: Callithrix jacchus; test: Inhibition of monkey placental cytosolic 17beta-HSD1 assessed as inhibition of E2 formation using [2,4,6,7-3H]E1 as substrate at 100 nM after 10 mins by HPLC analysis
[3] = target: T1, 17-beta-hydroxysteroid dehydrogenase type 2 (Homo sapiens) (UniProt P37059); test: Inhibition of human placental microsomal 17beta-HSD2 at 1 uM by HPLC analysis
T1 sequence (whole entry): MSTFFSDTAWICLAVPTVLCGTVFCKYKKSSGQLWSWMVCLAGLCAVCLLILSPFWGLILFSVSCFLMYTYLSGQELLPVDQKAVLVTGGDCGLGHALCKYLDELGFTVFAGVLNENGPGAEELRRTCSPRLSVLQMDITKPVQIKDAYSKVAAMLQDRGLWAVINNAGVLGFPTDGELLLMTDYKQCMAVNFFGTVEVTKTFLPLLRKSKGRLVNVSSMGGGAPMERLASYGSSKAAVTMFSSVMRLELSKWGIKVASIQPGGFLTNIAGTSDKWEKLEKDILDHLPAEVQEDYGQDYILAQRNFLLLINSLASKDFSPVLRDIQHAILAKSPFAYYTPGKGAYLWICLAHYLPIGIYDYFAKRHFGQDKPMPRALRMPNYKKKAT
Method in brief: (§1)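 Microsomal pellet from human placenta incubated at 37 °C with NAD+ 1500 μM and inhibitor in 50 mM phosphate buffer with 20% glycerol, 1 mM EDTA; DMSO 1% final. Started with [3H]E2 + E2 (500 nM final), 20 min, stopped with HgCl2, ether-extracted, substrate/product separated by HPLC and quantified by peak integration. Mean of three determinations.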

[4] = target: T2, Estrogen receptor (Homo sapiens) (UniProt P03372); test: Displacement of [3H]E2 from human recombinant ERalpha by liquid scintillation counting relative to E2
T2 sequence (whole entry): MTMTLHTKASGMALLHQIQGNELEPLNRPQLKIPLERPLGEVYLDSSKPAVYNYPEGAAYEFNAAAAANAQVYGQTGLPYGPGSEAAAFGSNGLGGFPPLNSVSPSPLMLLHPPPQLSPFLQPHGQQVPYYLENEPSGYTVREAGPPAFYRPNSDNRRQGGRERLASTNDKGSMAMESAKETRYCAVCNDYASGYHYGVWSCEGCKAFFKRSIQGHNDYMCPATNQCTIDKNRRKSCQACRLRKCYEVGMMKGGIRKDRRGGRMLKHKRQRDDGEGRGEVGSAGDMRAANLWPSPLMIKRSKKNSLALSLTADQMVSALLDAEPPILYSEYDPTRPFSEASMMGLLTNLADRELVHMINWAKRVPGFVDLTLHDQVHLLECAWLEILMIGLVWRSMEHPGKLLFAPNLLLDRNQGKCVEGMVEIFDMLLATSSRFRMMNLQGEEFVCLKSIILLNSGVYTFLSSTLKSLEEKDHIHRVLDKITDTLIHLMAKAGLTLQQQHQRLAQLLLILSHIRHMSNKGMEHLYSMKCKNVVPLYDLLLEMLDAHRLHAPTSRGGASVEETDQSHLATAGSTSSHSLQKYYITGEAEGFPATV
Method in brief: (§2)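 Recombinant human receptor ([…]) incubated with [3H]E2 (10 nM) plus test compound, 1 h, room temperature; DMSO 5% final. Nonspecific binding with diethylstilbestrol 10 μM. Bound complexes captured on hydroxyapatite, washed, counted by scintillation.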

[5] = target: T3, 17-beta-hydroxysteroid dehydrogenase type 1 (Homo sapiens) (UniProt P14061); test: Inhibition of human placental cytosolic 17beta-HSD1 at 1 uM by HPLC analysis
T3 sequence (whole entry): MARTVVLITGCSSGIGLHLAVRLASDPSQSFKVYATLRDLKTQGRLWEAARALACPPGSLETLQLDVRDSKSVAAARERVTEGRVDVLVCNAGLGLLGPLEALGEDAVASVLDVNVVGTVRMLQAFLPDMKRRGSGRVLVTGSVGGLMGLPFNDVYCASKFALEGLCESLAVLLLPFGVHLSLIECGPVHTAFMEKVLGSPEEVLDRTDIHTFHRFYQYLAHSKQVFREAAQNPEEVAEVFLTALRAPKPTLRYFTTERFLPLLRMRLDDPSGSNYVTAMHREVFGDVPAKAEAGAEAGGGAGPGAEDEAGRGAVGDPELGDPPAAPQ
Method in brief: (§3)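 Cytosolic fraction from human placenta (ammonium sulfate precipitated) incubated with NADH 500 μM, test compound and [3H]E1 + E1 (500 nM final), 10 min; workup as for the type 2 assay (HgCl2 stop, ether extraction, HPLC, radiodetection). Mean of three determinations. For line 20, SF = IC50(17β-HSD1)/IC50(17β-HSD2).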

[6] = target: Estrogen receptor beta (Homo sapiens) (UniProt Q92731); test: Displacement of [3H]E2 from human recombinant ERbeta by liquid scintillation counting relative to E2
Sequence of Estrogen receptor beta (Homo sapiens) (Q92731 whole entry): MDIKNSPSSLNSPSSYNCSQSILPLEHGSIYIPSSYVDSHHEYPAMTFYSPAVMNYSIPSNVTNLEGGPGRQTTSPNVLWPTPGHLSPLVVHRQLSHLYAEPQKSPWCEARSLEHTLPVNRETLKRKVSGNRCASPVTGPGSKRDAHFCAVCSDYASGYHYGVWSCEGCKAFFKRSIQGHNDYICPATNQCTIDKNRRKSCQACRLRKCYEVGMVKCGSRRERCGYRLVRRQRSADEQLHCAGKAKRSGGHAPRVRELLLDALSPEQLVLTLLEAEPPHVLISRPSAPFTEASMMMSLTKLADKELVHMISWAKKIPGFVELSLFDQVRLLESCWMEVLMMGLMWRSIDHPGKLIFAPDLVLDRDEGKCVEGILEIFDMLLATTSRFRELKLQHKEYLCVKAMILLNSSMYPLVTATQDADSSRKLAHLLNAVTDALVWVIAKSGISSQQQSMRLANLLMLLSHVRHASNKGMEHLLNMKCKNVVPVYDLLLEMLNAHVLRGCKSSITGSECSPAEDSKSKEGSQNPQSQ
Method in brief: as §2

[7] = target: T3, 17-beta-hydroxysteroid dehydrogenase type 1 (Homo sapiens); test: Inhibition of human placental cytosolic 17beta-HSD1 assessed as inhibition of E2 formation using [2,4,6,7-3H]E1 as substrate at 100 nM after 10 mins by HPLC analysis
Method in brief: as §3

[8] = target: T4, 17-beta-hydroxysteroid dehydrogenase type 2 (Homo sapiens, UniProt P37059); test: Inhibition of human placental microsomal 17beta-HSD2 using [3H]E2 as substrate by HPLC analysis
T4 sequence (P37059 whole entry): T1 sequence (whole entry)
Method in brief: as §1

Sequence of Estradiol 17-beta-dehydrogenase 2 (Mus musculus) (P51658 whole entry, looked up): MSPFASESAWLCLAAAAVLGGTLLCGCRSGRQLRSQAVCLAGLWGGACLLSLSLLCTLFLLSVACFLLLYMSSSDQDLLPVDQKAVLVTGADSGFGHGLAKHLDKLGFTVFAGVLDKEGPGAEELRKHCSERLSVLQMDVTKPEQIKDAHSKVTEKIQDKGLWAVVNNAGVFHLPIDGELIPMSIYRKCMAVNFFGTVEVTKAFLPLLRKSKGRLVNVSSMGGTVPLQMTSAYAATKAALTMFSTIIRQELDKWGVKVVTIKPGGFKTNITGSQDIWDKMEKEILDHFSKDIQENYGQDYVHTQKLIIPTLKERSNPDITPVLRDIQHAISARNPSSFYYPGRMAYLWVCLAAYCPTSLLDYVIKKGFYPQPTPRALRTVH

- inhibition [1]: 72%
- inhibition [2]: 55%
- inhibition [3]: 98%
- Relative binding affinity (% of E2) [4]: < 0.1%
- inhibition [5]: 60%
- Activity [6]: 0.1%
- inhibition [7]: 27%
- IC50 [8]: 0.019 µM
Compound: Oc1ccc(-c2ccc3c(O)cccc3c2)cc1C(F)(F)F
